The source made the active and inactive calls. No cut-off for these calls is given here.
What was measured:
Plasmodium berghei [1] = test: Antimalarial activity against sc dosed Plasmodium berghei infected in mouse assessed as dose resulting in mean survival time […]; assay type: functional; conditions: read-out: MED
Plasmodium berghei [2] = test: Antimalarial activity against Plasmodium berghei infected in mouse assessed as change in mean survival time at 20 mg/kg, sc administered as single dose 72 hrs after parasite infection (reference value: 6.1 days); assay type: functional; conditions: route subcutaneous
Plasmodium berghei [3] = test: Antimalarial activity against Plasmodium berghei infected in mouse assessed as curing of parasite infection at 160 mg/kg, sc administered as single dose 72 hrs after parasite infection; assay type: functional, organism-based; set-up: dose 160 mg/kg
How it was run: (§1)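 Mice (five per group) infected with P. berghei were given a single subcutaneous dose 72 h after infection. Increase in mean survival time over infected untreated controls was recorded, and an increase of at least 100% counted as activity. The screen was run by Rane Laboratories.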

Plasmodium berghei [4] = test: Antimalarial activity against Plasmodium berghei infected in mouse assessed as change in mean survival time at 10 mg/kg, sc administered as single dose 72 hrs after parasite infection (reference value: 6.1 days); assay type: functional; conditions: route subcutaneous
Plasmodium berghei [5] = test: Antimalarial activity against Plasmodium berghei infected in mouse assessed as curing of parasite infection at 640 mg/kg, sc administered as single dose 72 hrs after parasite infection; assay type: functional, organism-based; set-up: dose 640 mg/kg
Plasmodium berghei [6] = test: Antimalarial activity against Plasmodium berghei infected in mouse assessed as curing of parasite infection at 320 mg/kg, sc administered as single dose 72 hrs after parasite infection; assay type: functional, organism-based; set-up: dose 320 mg/kg; how it was run: as §1
Plasmodium berghei [7] = test: Antimalarial activity against Plasmodium berghei infected in mouse assessed as change in mean survival time at 40 mg/kg, sc administered as single dose 72 hrs after parasite infection (reference value: 6.1 days); assay type: functional; conditions: route subcutaneous
Plasmodium berghei [8] = test: Antimalarial activity against Plasmodium berghei infected in mouse assessed as change in mean survival time at 80 mg/kg, sc administered as single dose 72 hrs after parasite infection (reference value: 6.1 days); assay type: functional; conditions: route subcutaneous
Plasmodium berghei [9] = test: Antimalarial activity against Plasmodium berghei infected in mouse assessed as change in mean survival time at 640 mg/kg, sc administered as single dose 72 hrs after parasite infection (reference value: 6.1 days); assay type: functional; conditions: route subcutaneous

For `CCCCN(CCCC)CC(O)c1cc(-c2ccc(Cl)cc2)nc2c(Cl)cc(Cl)cc12.Cl` (stereo not given), the minimal effective dose (Plasmodium berghei [1]) was 10 mg/kg.
`Cl.OC(c1cc(-c2ccc(Cl)cc2)nc2c(Cl)cc(Cl)cc12)C1CCCCN1` (stereo not given) showed a minimal effective dose (Plasmodium berghei [1]) of 5 mg/kg.
`CCCCN(CCCC)CCC(O)c1cc(-c2ccc(Cl)cc2)cc2c(Cl)cc(Cl)cc12.Cl` (stereo not given) was tested, and the MST (Plasmodium berghei [2]) was 12.1 days, the Activity (Plasmodium berghei [3]) was “Active” and the MST (Plasmodium berghei [4]) was 2.9 days. For the same compound, the Activity (Plasmodium berghei [5]) was “Active” and the Activity (Plasmodium berghei [6]) was “Active”.
For `CCCCN(CCCC)CC(O)c1cc(-c2ccc(Cl)cc2)cc2c(Cl)cc(Cl)cc12.Cl` (stereo not given), the MST (Plasmodium berghei [2]) was 9.5 days, the minimal effective dose (Plasmodium berghei [1]) was 10 mg/kg and the MST (Plasmodium berghei [7]) was 10.5 days. For the same compound, the MST (Plasmodium berghei [4]) was 7.9 days and the Activity (Plasmodium berghei [5]) was “Active”.
`CC(=O)O.OC(c1cc(-c2ccc(Cl)cc2)cc2c(Cl)cc(Cl)cc12)C1CCCCN1` (stereo not given) gave an MST (Plasmodium berghei [2]) of 1.1 days, a minimal effective dose (Plasmodium berghei [1]) of 20 mg/kg and an MST (Plasmodium berghei [4]) of 0.5 days.
`Cl.OC(CC1CCCCN1)c1cc(-c2ccc(Cl)cc2)cc2c(Cl)cc(Cl)cc12` (stereo not given) was tested, and the MST (Plasmodium berghei [2]) was 9.8 days, the MST (Plasmodium berghei [8]) was 16.6 days and the MST (Plasmodium berghei [7]) was 11.8 days. The MST (Plasmodium berghei [4]) was 3.6 days and the MST (Plasmodium berghei [9]) was 6 days.

— ChEMBL document CHEMBL3227949, “Antimalarials. 4. Trichloronaphthalene amino alcohols” (1979)
